Measured values taken from ChEMBL document CHEMBL1149894, “Glycosidic constituents of the tubers of Gymnadenia conopsea” (J Nat Prod, 2008).
Calls of active or inactive are those of the source. The calls are words filed in the database; no cut-off is given here.

Columns and labels:
[1] = biological target: T1, Acetylcholinesterase (Rattus norvegicus) (UniProt P37136); test: Inhibition of rat brain AChE at 10 uM by Ellman method
T1 sequence (whole entry): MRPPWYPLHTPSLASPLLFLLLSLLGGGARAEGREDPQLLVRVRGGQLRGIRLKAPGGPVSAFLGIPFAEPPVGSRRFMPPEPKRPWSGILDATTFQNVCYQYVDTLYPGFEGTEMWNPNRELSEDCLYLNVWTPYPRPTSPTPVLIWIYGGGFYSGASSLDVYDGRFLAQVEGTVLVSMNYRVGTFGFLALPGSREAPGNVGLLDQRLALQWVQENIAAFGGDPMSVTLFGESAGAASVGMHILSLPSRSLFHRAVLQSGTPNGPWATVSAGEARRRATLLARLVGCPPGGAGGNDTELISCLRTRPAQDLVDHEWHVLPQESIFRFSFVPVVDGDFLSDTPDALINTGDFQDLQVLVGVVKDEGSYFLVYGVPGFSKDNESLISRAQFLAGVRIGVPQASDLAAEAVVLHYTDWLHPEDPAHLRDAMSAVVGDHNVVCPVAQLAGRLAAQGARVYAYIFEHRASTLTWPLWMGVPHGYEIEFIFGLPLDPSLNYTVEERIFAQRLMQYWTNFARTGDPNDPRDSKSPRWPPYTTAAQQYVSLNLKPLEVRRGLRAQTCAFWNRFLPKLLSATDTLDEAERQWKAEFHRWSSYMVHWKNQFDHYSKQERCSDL
Method in brief: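 Source: fresh rat brain homogenised in 9 volumes of ice-cold PBS, incubated with each test compound separately. Activity measured spectrophotometrically at 25 °C by the Ellman method; test compounds at 10^-5 M; donepezil as positive control; read as percent inhibition.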

[2] = biological target: T2, Amine oxidase [flavin-containing] B (Rattus norvegicus, UniProt P19643); test: Inhibition of rat brain monoamine oxidase B at 10 uM
T2 sequence (P19643 whole entry): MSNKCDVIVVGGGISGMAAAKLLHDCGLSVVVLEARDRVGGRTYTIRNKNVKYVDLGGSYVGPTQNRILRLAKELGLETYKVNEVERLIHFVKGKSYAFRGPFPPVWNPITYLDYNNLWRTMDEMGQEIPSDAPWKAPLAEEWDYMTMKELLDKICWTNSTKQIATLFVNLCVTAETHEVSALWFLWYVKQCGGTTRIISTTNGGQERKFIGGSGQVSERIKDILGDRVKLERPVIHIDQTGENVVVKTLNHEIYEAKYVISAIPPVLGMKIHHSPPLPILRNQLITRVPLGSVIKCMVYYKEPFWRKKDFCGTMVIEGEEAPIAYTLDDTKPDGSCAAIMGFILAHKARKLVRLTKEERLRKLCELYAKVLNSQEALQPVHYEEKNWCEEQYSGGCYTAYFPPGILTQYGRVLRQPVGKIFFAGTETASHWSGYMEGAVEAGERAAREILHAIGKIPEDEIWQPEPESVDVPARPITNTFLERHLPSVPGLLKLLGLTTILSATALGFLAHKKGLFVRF
Method in brief: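 Fresh rat brain homogenized in 9-fold volume of ice-cold PBS and incubated separately with each compound at 10^-5 M. MAO-B activity was determined by quantifying the oxidation product of benzylamine substrate. Pargyline was the positive control. The value is reported as an inhibition rate.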

Structure (SMILES) | Activity [1] | Activity [2]
OCc1ccc(O[C@@H]2O[C@H](CO)[C@@H](O)[C@H](O[C@@H]3O[C@H](CO)[C@@H](O)[C@H](O)[C@H]3O)[C@H]2O)cc1 | inactive | Not Active
CC(C)C[C@](O)(C(=O)OCc1ccc(O[C@@H]2O[C@H](CO)[C@@H](O)[C@H](O)[C@H]2O)cc1)[C@H](O)C(=O)OCc1ccc(O[C@@H]2O[C@H](CO[C@@H]3O[C@H](CO)[C@@H](O)[C@H](O)[C@H]3O)[C@@H](O)[C@H](O)[C@H]2O)cc1 | inactive | Not Active
CC(C)C[C@](O[C@@H]1O[C@H](CO)[C@@H](O)[C@H](O)[C@H]1O)(C(=O)OCc1ccc(O[C@@H]2O[C@H](CO)[C@@H](O)[C@H](O)[C@H]2O)cc1)C(O)C(=O)OCc1ccc(O[C@@H]2O[C@H](CO)[C@@H](O[C@H]3O[C@H](CO)[C@@H](O)[C@H](O)[C@H]3O)[C@H](O)[C@H]2O)cc1 (stereo partly drawn) | inactive | Not Active
OCc1ccc(O[C@@H]2O[C@H](CO)[C@@H](O[C@@H]3O[C@H](CO)[C@@H](O)[C@H](O)[C@H]3O)[C@H](O)[C@H]2O)cc1 | inactive | Not Active
CC(C)C[C@](O[C@@H]1O[C@H](CO)[C@@H](O)[C@H](O)[C@H]1O)(C(=O)OCc1ccc(O[C@@H]2O[C@H](CO)[C@@H](O)[C@H](O)[C@H]2O)cc1)[C@H](O)C(=O)OCc1ccc(O[C@@H]2O[C@H](CO)[C@@H](O)[C@H](O[C@@H]3O[C@H](CO)[C@@H](O)[C@H](O)[C@H]3O)[C@H]2O)cc1 | inactive | Not Active
CC(C)C[C@](CC(=O)OCc1ccc(O[C@@H]2O[C@H](CO)[C@@H](O)[C@H](O)[C@H]2O)cc1)(O[C@@H]1O[C@H](CO)[C@@H](O)[C@H](O)[C@H]1O)C(=O)O | inactive | Not Active
CCOCc1ccc(O[C@@H]2O[C@H](CO)[C@@H](O)[C@H](O[C@@H]3O[C@H](CO)[C@@H](O)[C@H](O)[C@H]3O)[C@H]2O)cc1 | inactive | Not Active
OCc1ccc(O[C@@H]2O[C@H](CO)[C@@H](O[C@H]3O[C@H](CO)[C@@H](O)[C@H](O)[C@H]3O)[C@H](O)[C@H]2O)cc1 | inactive | Not Active
COC(=O)[C@@H](O)[C@](O)(CC(C)C)C(=O)OCc1ccc(O[C@@H]2O[C@H](CO)[C@@H](O)[C@H](O)[C@H]2O)cc1 | inactive | Not Active
